Columns and labels:
[1] = test system: Staphylococcus aureus; assay: Inhibition of staphyloxanthin biosynthesis in Staphylococcus aureus Pig1 isolate after 72 hrs; type: functional, organism-based; settings: PIG1, 72 h
How it was run: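 Wild-type clinical isolate Pig1 grown in THB (1 mL) with serially diluted compounds, 37 °C, 72 h, in duplicate. Cells centrifuged and washed twice with PBS. Pigment extracted with methanol, OD read at 450 nm. IC50 from dose-response fit of OD data.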

[2] = target: T1, 4,4'-diapophytoene synthase (Staphylococcus aureus, UniProt A9JQL9); assay: Inhibition of Staphylococcus aureus dehydrosqualene synthase expressed in Escherichia coli BL21 (DE3) cells by continuous spectrophotometric assay
T1 sequence (A9JQL9 whole entry): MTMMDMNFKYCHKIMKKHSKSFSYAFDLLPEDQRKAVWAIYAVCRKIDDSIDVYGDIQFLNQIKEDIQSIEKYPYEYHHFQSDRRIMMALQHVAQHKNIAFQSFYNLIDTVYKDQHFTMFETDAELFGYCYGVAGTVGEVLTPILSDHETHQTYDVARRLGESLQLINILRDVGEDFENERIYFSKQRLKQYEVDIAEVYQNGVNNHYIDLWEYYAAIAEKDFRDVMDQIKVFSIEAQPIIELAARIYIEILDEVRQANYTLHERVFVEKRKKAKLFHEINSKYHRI
How it was run: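 His-tagged S. aureus CrtM, Ni-NTA purified after IPTG induction (1 mM, 4 h). Compounds preincubated with 2 μg CrtM for 30 min at 20 °C. Phosphate release followed by continuous spectrophotometric coupled assay. IC50 from dose-response fit; Ki derived from IC50 and reported Km.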

[3] = target: T2, Squalene synthase (Homo sapiens, UniProt P37268); assay: Inhibition of human recombinant squalene synthase expressed in Escherichia coli BL21 (DE3) cells assessed as formation of 1,10-dioic acid metabolite by liquid scintillation
T2 sequence (P37268 whole entry): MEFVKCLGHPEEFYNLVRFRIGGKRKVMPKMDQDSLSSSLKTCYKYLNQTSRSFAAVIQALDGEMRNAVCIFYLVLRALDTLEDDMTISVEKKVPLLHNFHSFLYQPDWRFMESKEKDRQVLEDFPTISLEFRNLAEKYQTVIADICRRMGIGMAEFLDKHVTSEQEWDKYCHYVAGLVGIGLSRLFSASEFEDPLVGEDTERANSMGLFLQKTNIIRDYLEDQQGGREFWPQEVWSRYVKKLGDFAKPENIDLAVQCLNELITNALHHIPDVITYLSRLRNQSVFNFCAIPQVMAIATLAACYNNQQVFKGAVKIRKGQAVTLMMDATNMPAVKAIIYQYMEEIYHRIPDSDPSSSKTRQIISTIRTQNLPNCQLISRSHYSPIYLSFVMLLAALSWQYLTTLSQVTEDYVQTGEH

[4] = test system: BL21-DE3; assay: Selectivity ratio of IC50 for human squalene synthase to IC50 for Staphylococcus aureus dehydrosqualene synthase expressed in Escherichia coli BL21 (DE3) cells
[5] = test system: BL21-DE3; assay: Selectivity ratio of IC50 for human squalene synthase to IC50 for Staphylococcus aureus dehydrosqualene synthase expressed in Escherichia coli BL21 (DE3) cells assessed as relative selectivity relative to potassium 4-(3-phenoxyphenyl)-1-phosphonatobutane-1-sulfonate

Row | SMILES | IC50 [1] [nM] | IC50 [2] [nM] | other results
1 | O=P(O)(O)C(CCCc1ccc(Oc2ccccc2)cc1)S(=O)(=O)O (stereo not given) | 190 |  | 
2 | O=P(O)(O)C(CCCc1cccc(Oc2ccc(Cl)c(Cl)c2)c1)S(=O)(=O)O (stereo not given) | 11 | 2200 | 
3 | O=P(O)(O)C(CCCc1cccc(Oc2ccccc2Cc2ccccc2)c1)S(=O)(=O)O (stereo not given) | 19 |  | 
4 | O=P(O)(O)[C@H](CCCc1cccc(Oc2ccccc2)c1)S(=O)(=O)O | 50 |  | 
5 | Cc1ccc(-c2ccc(CCCC(P(=O)(O)O)S(=O)(=O)O)cc2)cc1 (stereo not given) | 180 |  | 
6 | CCn1c2ccccc2c2cc(CCCC(P(=O)(O)O)S(=O)(=O)O)ccc21 (stereo not given) | 263000 |  | 
7 | O=P(O)(O)C(CCCc1cccc(Oc2ccc(F)c(F)c2)c1)S(=O)(=O)O (stereo not given) | 110 | 1700 | 
8 | O=P(O)(O)C(CCCc1cccc(Oc2ccc3occc3c2)c1)S(=O)(=O)O (stereo not given) | 15 | 2100 | 
9 | O=P(O)(O)C(CCCc1cc(Oc2ccc(F)cc2)ccc1F)S(=O)(=O)O (stereo not given) | 59 | 2100 | 
10 | O=P(O)(O)C(CCCc1cccc(Oc2ccc(F)cc2)c1)S(=O)(=O)O (stereo not given) | 52 |  | Ki [2]: 5 nM
11 | O=P(O)(O)C(CCCc1cccc(Oc2ccc(Cl)cc2)c1)S(=O)(=O)O (stereo not given) | 39 | 2500 | 
12 | O=P(O)(O)C(CCCc1cccc(Oc2cccc(C(F)(F)F)c2)c1)S(=O)(=O)O (stereo not given) | 74 | 9800 | 
13 | O=P(O)(O)C(CCCc1ccc(-c2ccc(F)cc2F)cc1)S(=O)(=O)O (stereo not given) | 180 |  | 
14 | O=P(O)(O)C(CCCc1ccc(-c2ccccc2)cc1)S(=O)(=O)O (stereo not given) | 350 |  | 
15 | O=P(O)(O)[C@@H](CCCc1cccc(Oc2ccccc2)c1)S(=O)(=O)O | 310 | 47900 | 
16 | O=P(O)(O)C(CCCc1cccc(Oc2ccccc2)c1)S(=O)(=O)O (racemic) | 110 |  | 
17 | CC(C)(C)c1ccc(Oc2cccc(CCCC(P(=O)(O)O)S(=O)(=O)O)c2)cc1 (stereo not given) | 21 |  | 
18 | O=P(O)(O)C(CCCc1cccc(Oc2cc(Cl)cc(Cl)c2)c1)S(=O)(=O)O (stereo not given) | 51 | 6300 | 
19 | O=P(O)(O)C(CCCc1ccc(-c2ccccc2)cc1)P(=O)(O)O | 2200 |  | Ki [2]: 1 nM

Row | SMILES | IC50 [1] [nM] | IC50 [2] [nM] | other results
20 | COc1ccc(Oc2ccc(F)cc2)cc1CCCC(P(=O)(O)O)S(=O)(=O)O (stereo not given) | 13800 |  | 
21 | O=P(O)(O)C(CCCc1cccc(Oc2ccccc2C(F)(F)F)c1)S(=O)(=O)O (stereo not given) | 460 | 53700 | 
22 | CP(=O)(O)C(CCCc1ccc(-c2ccccc2)cc1)P(=O)(O)O (stereo not given) | 1400 | 5400 | IC50 [3]: 72 nM; Ratio IC50 [4]: 0.014; Ratio IC50 [5]: 4.7
23 | O=P(O)(O)C(CCCc1cccc(Oc2ccc(C(F)(F)F)cc2)c1)S(=O)(=O)O (stereo not given) | 40 |  | 
24 | O=P(O)(O)C(CCCc1cccc(Oc2ccc(O)cc2)c1)S(=O)(=O)O (stereo not given) | 6800 |  | 
25 | CCCOc1cccc(-c2ccc(CCCC(P(=O)(O)O)S(=O)(=O)O)cc2)c1 (stereo not given) | 490 |  | 
26 | O=P(O)(O)C(CCCc1cccc(Cc2ccccc2)c1)S(=O)(=O)O (stereo not given) | 170 |  | 
27 | O=P(O)(O)C(CCCc1cccc(Oc2cccc(F)c2)c1)S(=O)(=O)O (stereo not given) | 220 | 2200 | 
28 | O=P(O)(O)C(Cc1cccc(Oc2ccccc2)c1)S(=O)(=O)O (stereo not given) | 33900 |  | Ratio IC50 [4]: 0.0022; Ratio IC50 [5]: 0.8
29 | O=P(O)(O)C(CCCc1cccc(Oc2ccccc2F)c1)S(=O)(=O)O (stereo not given) | 510 | 6900 | 
30 | CCCc1ccc(Oc2cccc(CCCC(P(=O)(O)O)S(=O)(=O)O)c2)cc1 (stereo not given) | 93 |  | Ki [2]: 5 nM
31 | O=P(O)(O)C(CCCc1cccc(Nc2ccccc2)c1)S(=O)(=O)O (stereo not given) | 500 |  | 
32 | O=P(O)(O)C(CCCc1cccc(Oc2ccc(-c3ccco3)cc2)c1)S(=O)(=O)O (stereo not given) | 1100 | 26300 | 
33 | O=P(O)(O)C(CCc1cccc(Oc2ccccc2)c1)S(=O)(=O)O (stereo not given) | 20400 |  | Ratio IC50 [4]: 0.0011; Ratio IC50 [5]: 0.4
34 | O=P(O)(O)C(CCCc1cccc(Oc2ccc(Cc3ccccc3)cc2)c1)S(=O)(=O)O (stereo not given) | 49 |  | 
35 | CCCCc1ccc(-c2ccc(CCCC(P(=O)(O)O)S(=O)(=O)O)cc2)cc1 (stereo not given) | 160 |  | 
36 | O=P(O)(O)C(CCCc1cccc(Oc2ccc(Oc3ccccc3)cc2)c1)S(=O)(=O)O (stereo not given) | 100 |  | 
37 | O=P(O)(O)C(CCCc1ccc(-c2ccc(C(F)(F)F)cc2)cc1)P(=O)(O)O | 1100 |  | Ki [2]: 0.5 nM; Ratio IC50 [4]: 0.014; Ratio IC50 [5]: 4.8
38 | O=P(O)(O)C(CCCc1cccc(Oc2cc(F)cc(F)c2)c1)S(=O)(=O)O (stereo not given) | 15 | 4600 | 

Reference: ChEMBL document CHEMBL1140905
